Experimental data published in ChEMBL document CHEMBL4261652, “Modifying aroylhydrazone prochelators for hydrolytic stability and improved cytoprotection against oxidative stress” (Bioorg Med Chem, 2018).
Active and inactive are the calls of the source. The rule behind the calls is not given here.

Legend:
[1] = Solubility of the compound in aqueous buffer at >50 uM; type: physicochemical
ARPE-19 [2] = assay: Cytotoxicity against human ARPE19 cells up to 100 uM after 24 hrs by CellTiter-Blue assay; type: cell-based; conditions: arpe-19, 24 h
[3] = Iron chelating activity of the compound assessed as recovery of calcein fluorescence from calcein-Fe3+ complex by measuring iron binding constant at 4 uM measured after 2 hrs by fluorescence assay
How it was run: (§1)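 Compound at 100 μM in PBS pH 7.4, prepared fresh, either used directly or first incubated 12 h with 5 mM H2O2. Then brought to 4 μM with 2 μM Fe3+-calcein (preformed 4 h from ferric ammonium citrate and calcein) in PBS, equilibrated 2 h at 25 °C; emission read 485/535 nm, as percent of free calcein; n = 3.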

ARPE-19 [4] = assay: Cytoprotective activity against paraquat-induced oxidative stress in human ARPE19 cells up to 100 uM pretreated for 5 hrs followed by paraquat-stimulation and measured after 48 hrs by CellTiter-Blue assay; type: functional, cell-based
[5] = Iron chelating activity of the compound assessed as recovery of calcein fluorescence from calcein-Fe3+ complex at 4 uM preincubated with H2O2 for 12 hrs followed by addition to calcein-Fe3+ complex measured after 2 hrs by fluorescence assay relative to control; how it was run: as §1
ARPE-19 [6] = assay: Cytoprotective activity against H2O2-induced oxidative stress in human ARPE19 cells at 25 to 50 uM pretreated for 5 hrs followed by H2O2-stimulation and measured after 19 hrs by CellTiter-Blue assay; type: functional, cell-based
How it was run: (§2)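 ARPE-19 cells grown to confluence in 1:1 DMEM/F12 with 10% FBS, 37 °C, 5% CO2; washed with MEM, pre-treated 5 h with compound, then H2O2 added to 200 μM final; viability read 19 h later by CellTiter-Blue, as percent of untreated control; triplicate runs, mean ± SD.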

ARPE-19 [7] = assay: Cytoprotective activity against paraquat-induced oxidative stress in human ARPE19 cells pretreated for 5 hrs followed by paraquat-stimulation and measured after 48 hrs by CellTiter-Blue assay; type: functional, cell-based
ARPE-19 [8] = assay: Cytotoxicity against human ARPE19 cells assessed as reduction in cell viability at 100 uM after 72 hrs by CellTiter-Blue assay; type: cell-based; conditions: arpe-19, 72 h
How it was run: (§3)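 Confluent ARPE-19 monolayers washed three times with MEM, then exposed 72 h to compound at 5–100 μM in MEM containing up to 1% DMSO; viability by CellTiter-Blue; triplicate runs, standard deviations.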

ARPE-19 [9] = assay: Cytoprotective activity against paraquat-induced oxidative stress in human ARPE19 cells assessed as cell viability restoration at 100 uM after 48 hrs relative to control; type: functional
How it was run: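 ARPE-19 cells were grown to confluence in 1:1 DMEM/F12 with 10% FBS at 37 °C and 5% CO2, then washed with MEM. Cells were co-incubated in MEM with 10 mM paraquat plus compound for 48 h, with no pre-incubation step. Viability was read by CellTiter-Blue and expressed as % of the untreated MEM-only control. Triplicate runs, SD.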

[10] = Cytotoxicity against rat H9c2 cells after 72 hrs by neutral red uptake assay; type: cell-based; conditions: read-out: TC50
[11] = Iron chelating activity of the compound assessed as recovery of calcein fluorescence from calcein-Fe3+ complex by measuring iron binding constant at 4 uM preincubated with H2O2 for 12 hrs followed by addition to calcein-Fe3+ complex measured after 2 hrs by fluorescence assay; how it was run: as §1
ARPE-19 [12] = assay: Cytotoxicity against human ARPE19 cells up to 100 uM after 72 hrs by CellTiter-Blue assay; type: cell-based; conditions: arpe-19, 72 h; how it was run: as §3
[13] = Hydrolytic stability in PBS of pH 7.4 assessed as equilibrium constant for hydrolytic product formation after 1 hr measured at 1 min intervals over 30 mins by UV-Vis spectrophotometric analysis; type: physicochemical; conditions: buffer, pH 7.4, 1 h
How it was run: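 K measured by UV-Vis on equilibrated prochelator solutions in PBS pH 7.4 at several starting concentrations. Absorbances at 263 and 321 nm, with extinction coefficients from linear calibration plots, gave equilibrium concentrations of prochelator, hydrazide and aldehyde; K = [INH][FBA]/[prochelator].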

ARPE-19 [14] = assay: Cytoprotective activity against H2O2-induced oxidative stress in human ARPE19 cells up to 100 uM pretreated for 5 hrs followed by H2O2-stimulation and measured after 19 hrs by CellTiter-Blue assay; type: functional, cell-based; how it was run: as §2
[15] = Hydrolytic stability in pH 7.4 PBS buffer at 100 uM by UV-Vis spectrophotometric analysis; type: physicochemical; conditions: pH 7.4, 100 µM, TDE = time-dependent effect
How it was run: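 UV-Vis monitoring of prochelator in PBS pH 7.4 at 1-min intervals over 30 min in 1-cm quartz cuvettes; hydrazide plus aldehyde (100 μM each) mixtures followed as reference.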

[16] = Hydrolytic stability of compound in D2O/5% DMSO-d6 solvent at 200 uM after 1 hr by 1H-NMR spectroscopy; type: physicochemical; conditions: read-out: Stability
[17] = Hydrolytic stability of compound in D2O/2% DMSO-d6 solvent at 200 uM preincubated for 1 hr followed by H2O2 addition measured after 24 hrs by 1H-NMR spectroscopy; type: physicochemical; conditions: D2O/2% DMSO-d6 with H2O2 added; read-out: Stability
ARPE-19 [18] = assay: Cytoprotective activity against H2O2-induced oxidative stress in human ARPE19 cells at 25 uM pretreated for 5 hrs followed by H2O2-stimulation and measured after 19 hrs by CellTiter-Blue assay; type: functional, cell-based; how it was run: as §2
[19] = Hydrolytic stability of compound in D2O/5% DMSO-d6 solvent at 500 uM after 1 hr by 1H-NMR spectroscopy; type: physicochemical
How it was run: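 1H NMR in D2O: prochelator at 500 μM with 5% DMSO-d6, or at 200 μM with 2% DMSO-d6, equilibrated 1 h before spectra; activation by H2O2 added to 25 mM final (10 mM in the 200 μM case), reacting 12 h; aromatic peaks integrated.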

[20] = Hydrolytic stability in PBS of pH 7.4 at 50 uM after 1 hr by UV-Vis spectrophotometric analysis; type: physicochemical; conditions: buffer, pH 7.4, 1 h
ARPE-19 [21] = assay: Cytotoxicity against human ARPE19 cells up to 100 uM over 72 hrs by CellTiter-Blue assay; type: cell-based; conditions: arpe-19, 72 h; how it was run: as §3
[22] = Hydrolytic stability of compound in D2O/5% DMSO-d6 solvent at 500 uM preincubated for 1 hr followed by H2O2 addition measured after 24 hrs by 1H-NMR spectroscopy; type: physicochemical; conditions: D2O/5% DMSO-d6 with H2O2 added; read-out: Stability
ARPE-19 [23] = assay: Cytoprotective activity against paraquat-induced oxidative stress in human ARPE19 cells assessed as cell viability at 100 uM pretreated for 5 hrs followed by paraquat-stimulation and measured after 48 hrs by CellTiter-Blue assay; type: functional; conditions: read-out: Activity

Compound | Activity (ARPE-19 [2]) | Activity [3] | Activity [5] | other results
COc1ccc(/C=N/NC(=O)c2ccncc2)c(O)c1 |  |  |  | solubility [1]: Insoluble
COc1ccc(O)c(/C=N/NC(=O)c2ccncc2)c1 | Non-Toxic | > 90% |  | 
CC1(C)OB(c2ccccc2/C=N/NC(=S)Nc2ccccc2)OC1(C)C | Non-Toxic | inactive | inactive | Activity (ARPE-19 [4]): inactive; Activity (ARPE-19 [6]): Active
C/C(=N\NC(=O)c1ccncc1)c1ccccc1OCc1ccc(B2OC(C)(C)C(C)(C)O2)cc1 |  |  |  | Activity (ARPE-19 [7]): Dose-dependent effect; Activity (ARPE-19 [8]): 25%; Activity (ARPE-19 [9]): 40%; CC50 at 72 h [10]: 37.1 µM
O=C(N/N=C/c1ccccc1O)c1ccncc1 [SALINAZID] | Non-Toxic | > 90% |  | log(activity) [11]: -23
CC1(C)OB(c2ccccc2/C=N/NC(=O)c2ccncc2)OC1(C)C | Non-Toxic | inactive | 50% | Activity (ARPE-19 [12]): Non-Toxic; Activity (ARPE-19 [4]): inactive; K [13]: 1.5 ×10⁻⁵ M; Activity (ARPE-19 [6]): Active
COc1ccc(/C=N/NC(=O)c2cccnc2)c(B2OC(C)(C)C(C)(C)O2)c1 | Non-Toxic | inactive | inactive | 
CNC(=S)N/N=C/c1ccccc1B1OC(C)(C)C(C)(C)O1 | Non-Toxic | inactive | inactive | Activity (ARPE-19 [14]): inactive
COc1ccc(/C=N/NC(=O)c2cccnc2)c(O)c1 | Non-Toxic | > 90% |  | 
O=C(N/N=C/c1ccc(Cl)cc1B(O)O)c1ccncc1 | Non-Toxic | inactive | inactive | 
CC1(C)OB(c2cc3c(cc2/C=N/NC(=O)c2ccncc2)OCO3)OC1(C)C | Non-Toxic | inactive | 75% | Activity (ARPE-19 [7]): Dose-dependent effect; Activity (ARPE-19 [12]): Non-Toxic; K [13]: 8 ×10⁻⁶ M; Stability [15]: Tde; remaining at 1 h, 200 µM [16]: 80%; remaining at 24 h, 200 µM [17]: 45%; Activity (ARPE-19 [18]): Active
COc1ccc(/C=N/NC(=O)c2ccncc2)cc1B1OC(C)(C)C(C)(C)O1 | Non-Toxic | inactive | inactive | Activity (ARPE-19 [14]): inactive; Activity (ARPE-19 [4]): inactive; Stability ([19]; 1 h, 500 µM): Stable; Stability [20]: Stable
Oc1ccccc1/C=N/NC(=S)Nc1ccccc1 | Non-Toxic | inactive |  | 
CNC(=S)N/N=C/c1ccccc1O | Non-Toxic | inactive |  | Activity (ARPE-19 [14]): inactive
COc1ccc(B2OC(C)(C)C(C)(C)O2)c(/C=N/NC(=O)c2ccncc2)c1 | Non-Toxic | inactive | 60% | Activity (ARPE-19 [21]): Toxic; K [13]: 1.1 ×10⁻⁵ M; Stability [15]: Tde; remaining at 1 h, 500 µM ([19]; D2O/5% DMSO-d6, read-out: Stability): 85%; Activity (ARPE-19 [8]): 20%; Activity (ARPE-19 [18]): Active; remaining at 24 h, 500 µM [22]: 67%; viability at 100 µM (ARPE-19 [23]): 30%
